Reference: ChEMBL document CHEMBL2062476, “One pot efficient diversity oriented synthesis of polyfunctional styryl thiazolopyrimidines and their bio-evaluation as antimalarial and anti-HIV agents” (Eur J Med Chem, 2012)
Values after ≈ are worked out from the molar mass of the structure shown.

What was measured:
[1] = system: Plasmodium falciparum; test: Antimalarial activity against chloroquine sensitive Plasmodium falciparum 3D7 infected in RBCs incubated for 72 hrs by SYBRgreen dye based fluorometric assay; type: functional, organism-based; details: 3D7, 72 h
Summary of the method: (§1)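 Parasites kept in RPMI-1640 (HEPES) with 0.5% AlbuMaxII, 0.2% glucose, 0.2% NaHCO3, 15 µM hypoxanthine, 37 °C, 5% CO2. Compounds in DMSO (10mg/mL stock), two-fold serial dilutions. Infected erythrocytes added at 4% haematocrit, 1% parasitaemia, incubated 72 h. Lysis buffer with SYBR green added for 4 h in the dark at room temp. Fluorescence read at ex 485/em 535 nm. IC50 taken from parasite DNA content relative to controls.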

[2] = system: Plasmodium falciparum; test: Antimalarial activity against chloroquine resistant Plasmodium falciparum K1 infected in RBCs incubated for 72 hrs by SYBRgreen dye based fluorometric assay; type: functional, organism-based; details: K1, 72 h; summary of the method: as §1
[3] = Cytotoxicity against african green monkey Vero C1008 cells incubated for 72 hrs by resazurin dye based fluorometric assay; type: cell-based; details: chlorocebus sabaeus
Summary of the method: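 Vero (C1008) cells grown in MEM with 15% FBS, 37 °C, 5% CO2; trypsinized, seeded at 1 × 10^5 cells/mL and left to adhere overnight. Serial compound dilutions added for 72 h. Resazurin added, fluorescence read after 4 h; CC50 derived from viability.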

[4] = Selectivity index, ratio of CC50 for african green monkey Vero C1008 cells to IC50 for chloroquine sensitive Plasmodium falciparum 3D7; type: functional
Summary of the method: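 SI = CC50 in Vero cells (resazurin, 72 h) divided by IC50 against P. falciparum 3D7. The IC50 came from a SYBR green assay: cultures in RPMI-1640 with 0.5% AlbuMaxII and 15 µM hypoxanthine, 4% haematocrit, 1% parasitaemia, two-fold dilutions, 72 h at 37 °C. Lysis with SYBR green for 4 h, read at ex 485/em 535 nm.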

[5] = Selectivity index, ratio of CC50 for african green monkey Vero C1008 cells to IC50 for chloroquine resistant Plasmodium falciparum K1; type: functional
Summary of the method: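 Vero C1008 cells grown in MEM with 15% FBS. Seeded at 1 × 10^5 cells/mL, left to adhere overnight, then exposed to serial compound dilutions for 72 h. Viability read by resazurin fluorescence after 4 h and CC50 derived. SI = CC50 / IC50 against K1, with IC50 from the 72 h SYBR green parasite assay.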

[6] = system: Human immunodeficiency virus; test: Inhibition of HIV reverse transcriptase activity at 10 ug/ml incubated at 37 degC for 1 hr by ELISA RT assay
Summary of the method: (§2)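 Colorimetric ELISA kit: template/primer with dNTPs (digoxigenin- and biotin-labelled dUTP) plus HIV-1 RT in lysis buffer, 60 µl total, 37 °C for 1 h; no-RT lysis buffer as negative control. Product captured on streptavidin plate 1 h at 37 °C, anti-DIG-POD (200 mU/mL) 1 h, ABTS substrate; OD 405 nm (reference 490 nm).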

[7] = system: Human immunodeficiency virus; test: Inhibition of HIV reverse transcriptase activity at 100 ug/ml incubated at 37 degC for 1 hr by ELISA RT assay; summary of the method: as §2

Row | SMILES | IC50 [1] [µg/mL] | IC50 [2] [µg/mL] | CC50 at 72 h [3] [µg/mL] | Ratio CC50/IC50 [4] | Ratio CC50/IC50 [5] | inhibition [6] [%] | inhibition [7] [%]
1 | COc1ccc(C2C(C(=O)/C=C/c3ccc(F)cc3)=C(/C=C/c3ccc(F)cc3)N=C3SC=C(C)N32)cc1 (centres undefined) | 5.15 (≈ 9.78 µM) | 1.09 (≈ 2.07 µM) | 261 (≈ 495 µM) | 50.65 | 239.29 | 9.22 | 41.4
2 | CC1=CSC2=NC(/C=C/c3ccc(OCc4ccccc4)cc3)=C(C(=O)/C=C/c3ccc(OCc4ccccc4)cc3)C(c3ccc(Cl)cc3)N12 (centres undefined) | 6.97 (≈ 9.85 µM) | 19.6 (≈ 27.6 µM) | > 500 | >71.74 | >25.56 | 17.6 | 18.6
3 | CC1=CSC2=NC(/C=C/c3ccc(F)cc3)=C(C(=O)/C=C/c3ccc(F)cc3)C(c3ccccc3)N12 (centres undefined) | 2.68 (≈ 5.4 µM) | 1.59 (≈ 3.2 µM) | 306 (≈ 616 µM) | 114.22 | 192.53 | 30 | 59.2
4 | COc1ccc(C2C(C(=O)/C=C/c3ccc4c(c3)OCO4)=C(/C=C/c3ccc4c(c3)OCO4)N=C3SC=C(C)N32)cc1 (centres undefined) | 3.94 (≈ 6.81 µM) | 1.14 (≈ 1.97 µM) | 418 (≈ 722 µM) | 106 | – | 58.8 | 70.8
5 | CC1=CSC2=NC(/C=C/c3ccccc3)=C(C(=O)/C=C/c3ccccc3)C(c3ccccc3)N12 (centres undefined) | 0.57 (≈ 1.24 µM) | 0.79 (≈ 1.72 µM) | 195 (≈ 424 µM) | 342.93 | 247.43 | 42.3 | 49.6
6 | CC1=CSC2=NC(/C=C/c3ccc(Cl)cc3)=C(C(=O)/C=C/c3ccc(Cl)cc3)C(c3ccccc3)N12 (centres undefined) | 5.15 (≈ 9.73 µM) | 2.71 (≈ 5.12 µM) | 252 (≈ 477 µM) | 49.03 | 93.17 | 42.6 | 53.4
7 | COc1cc(/C=C/C(=O)C2=C(/C=C/c3cc(OC)c(OC)c(OC)c3)N=C3SC=C(C)N3C2c2ccccc2)cc(OC)c1OC (centres undefined) | 0.5 (≈ 0.78 µM) | < 0.3 | 260 (≈ 407 µM) | 520.94 | >868.23 | 5.69 | 66.9
8 | CC1=CSC2=NC(/C=C/c3ccccc3Cl)=C(C(=O)/C=C/c3ccccc3Cl)C(c3ccc(Cl)cc3)N12 (centres undefined) | 5.9 (≈ 10.5 µM) | 2.79 (≈ 4.95 µM) | 430 (≈ 762 µM) | 72.84 | 154.03 | 18 | 26.1
9 | COc1ccc(C2C(C(=O)/C=C/c3ccccc3)=C(/C=C/c3ccccc3)N=C3SC=C(C)N32)cc1 (centres undefined) | 2.11 (≈ 4.3 µM) | 0.85 (≈ 1.73 µM) | 211 (≈ 430 µM) | 99.95 | 248.11 | 39.4 | 48.6
10 | CC1=CSC2=NC(/C=C/c3ccc(Cl)cc3)=C(C(=O)/C=C/c3ccc(Cl)cc3)C(c3ccc(Cl)cc3)N12 (centres undefined) | 0.85 (≈ 1.51 µM) | 0.6 (≈ 1.06 µM) | 309 (≈ 548 µM) | 363.57 | 515.05 | 10.6 | 11.4
11 | CC1=CSC2=NC(/C=C/c3cccc(Cl)c3)=C(C(=O)/C=C/c3cccc(Cl)c3)C(c3ccccc3)N12 (centres undefined) | 0.79 (≈ 1.49 µM) | 1.2 (≈ 2.27 µM) | 286 (≈ 540 µM) | 361.96 | 238.29 | 15.4 | 54.5
12 | COc1ccc(/C=C/C(=O)C2=C(/C=C/c3ccc(OC)cc3)N=C3SC=C(C)N3C2c2ccccc2)cc1 (centres undefined) | 2.19 (≈ 4.21 µM) | < 0.76 | 358 (≈ 688 µM) | 163.56 | >471.31 | 40.6 | 32.7
13 | CC1=CSC2=NC(/C=C/c3ccc(OCc4ccccc4)cc3)=C(C(=O)/C=C/c3ccc(OCc4ccccc4)cc3)C(c3ccccc3)N12 (centres undefined) | 24.5 (≈ 36.4 µM) | 4.3 (≈ 6.39 µM) | > 500 | >20.39 | >116.28 | 47.7 | 56.3
14 | Cc1ccnc2c1NC(=O)c1cccnc1N2C1CC1 | – | – | – | – | – | 97.9 | –
15 | CC1=CSC2=NC(/C=C/c3cccc(Cl)c3)=C(C(=O)/C=C/c3cccc(Cl)c3)C(c3ccc(Cl)cc3)N12 (centres undefined) | 2.25 (≈ 3.99 µM) | < 0.76 | 317 (≈ 563 µM) | 141.02 | >417.5 | 13.2 | 16.6
16 | CC1=CSC2=NC(/C=C/c3ccccc3Cl)=C(C(=O)/C=C/c3ccccc3Cl)C(c3ccccc3)N12 (centres undefined) | 0.56 (≈ 1.06 µM) | 0.36 (≈ 0.68 µM) | 206 (≈ 389 µM) | 367.88 | 572.25 | 38.9 | 73.4
17 | COc1ccc(C2C(C(=O)/C=C/c3cccs3)=C(/C=C/c3cccs3)N=C3SC=C(C)N32)cc1 (centres undefined) | 5.17 (≈ 10.3 µM) | 2.03 (≈ 4.04 µM) | 235 (≈ 468 µM) | 45.48 | 115.83 | 47.7 | 54.4
18 | COc1ccc(C2C(C(=O)/C=C/c3ccc(Cl)cc3)=C(/C=C/c3ccc(Cl)cc3)N=C3SC=C(C)N32)cc1 (centres undefined) | 5.3 (≈ 9.47 µM) | 1.49 (≈ 2.66 µM) | 273 (≈ 487 µM) | 51.42 | 182.89 | 31.2 | 50.9
19 | COc1cc(/C=C\C2=C(C(=O)/C=C/c3cc(OC)c(OC)c(OC)c3)C(c3cc(OC)c(OC)c(OC)c3)N3C(C)=CSC3=N2)cc(OC)c1OC (centres undefined) | 6.82 (≈ 9.33 µM) | < 0.76 | 167 (≈ 228 µM) | 24.44 | >219.3 | 48.4 | 55.9
20 | CC1=CSC2=NC(/C=C/c3ccccc3)=C(C(=O)/C=C/c3ccccc3)C(c3ccc(Cl)cc3)N12 (centres undefined) | 0.5 (≈ 1.01 µM) | 0.27 (≈ 0.545 µM) | 320 (≈ 646 µM) | 639.3 | 1183.89 | 23.6 | 30.6
21 | CC1=CSC2=NC(/C=C/c3ccc(Br)cc3)=C(C(=O)/C=C/c3ccc(Br)cc3)C(c3ccccc3)N12 (centres undefined) | 5.38 (≈ 8.7 µM) | 2.5 (≈ 4.04 µM) | 282 (≈ 457 µM) | 52.48 | 112.93 | 39.8 | 55.4
22 | CC1=CSC2=NC(/C=C/c3ccc4c(c3)OCO4)=C(C(=O)/C=C/c3ccc4c(c3)OCO4)C(c3ccccc3)N12 (centres undefined) | 5.07 (≈ 9.24 µM) | 1.09 (≈ 1.99 µM) | 497 (≈ 905 µM) | 97.97 | 455.71 | – | –
23 | CC1=CSC2=NC(/C=C/c3ccc(Br)cc3)=C(C(=O)/C=C/c3ccc(Br)cc3)C(c3ccc(Cl)cc3)N12 (centres undefined) | 1.27 (≈ 1.95 µM) | 1.22 (≈ 1.87 µM) | 420 (≈ 643 µM) | 330.51 | 344.06 | 17.8 | 26.5
24 | COc1ccc(/C=C/C(=O)C2=C(/C=C/c3ccc(OC)cc3)N=C3SC=C(C)N3C2c2cc(OC)c(OC)c(OC)c2)cc1 (centres undefined) | 1.57 (≈ 2.57 µM) | 0.71 (≈ 1.16 µM) | 348 (≈ 570 µM) | 221.57 | 489.94 | 30.1 | 51.3
